Active and inactive are the calls of the source. The calls are words filed in the database; no cut-off is given here.
Columns and labels:
Mus musculus = assay: Antifibrotic activity in CCl4-induced BALB/c mouse model of liver fibrosis assessed as reduction in liver fibrosis area at 5 mg/kg, po administered once daily at week 4 to 6 by picro-sirius red staining based microscopy; type: functional, organism-based
How it was run: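 Female BALB/c mice given CCl4 i.p. (1 mL/kg of 25% CCl4 in olive oil) twice weekly for 6 weeks; sacrificed 48 h after last dose. Test articles oral, once daily: prophylactic weeks 1-6 or therapeutic weeks 4-6; imatinib control 50 mg/kg daily weeks 1-6. One formalin-fixed liver lobe stained for Picro Sirius Red and α-SMA; fibrotic area as % of total liver area; mean ± SEM, one-way ANOVA with Dunnett's test.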

Lysyl oxidase homolog 2 [1] = target: T1, Lysyl oxidase homolog 2 (Homo sapiens, UniProt Q9Y4K0); assay: Inhibition of recombinant human LOXL2 assessed as inhibition of collagen cross linking compound replenishment for 5 days and measured on day 7 by UPLC-ESI-MS/MS analysis
T1 sequence (Q9Y4K0 whole entry): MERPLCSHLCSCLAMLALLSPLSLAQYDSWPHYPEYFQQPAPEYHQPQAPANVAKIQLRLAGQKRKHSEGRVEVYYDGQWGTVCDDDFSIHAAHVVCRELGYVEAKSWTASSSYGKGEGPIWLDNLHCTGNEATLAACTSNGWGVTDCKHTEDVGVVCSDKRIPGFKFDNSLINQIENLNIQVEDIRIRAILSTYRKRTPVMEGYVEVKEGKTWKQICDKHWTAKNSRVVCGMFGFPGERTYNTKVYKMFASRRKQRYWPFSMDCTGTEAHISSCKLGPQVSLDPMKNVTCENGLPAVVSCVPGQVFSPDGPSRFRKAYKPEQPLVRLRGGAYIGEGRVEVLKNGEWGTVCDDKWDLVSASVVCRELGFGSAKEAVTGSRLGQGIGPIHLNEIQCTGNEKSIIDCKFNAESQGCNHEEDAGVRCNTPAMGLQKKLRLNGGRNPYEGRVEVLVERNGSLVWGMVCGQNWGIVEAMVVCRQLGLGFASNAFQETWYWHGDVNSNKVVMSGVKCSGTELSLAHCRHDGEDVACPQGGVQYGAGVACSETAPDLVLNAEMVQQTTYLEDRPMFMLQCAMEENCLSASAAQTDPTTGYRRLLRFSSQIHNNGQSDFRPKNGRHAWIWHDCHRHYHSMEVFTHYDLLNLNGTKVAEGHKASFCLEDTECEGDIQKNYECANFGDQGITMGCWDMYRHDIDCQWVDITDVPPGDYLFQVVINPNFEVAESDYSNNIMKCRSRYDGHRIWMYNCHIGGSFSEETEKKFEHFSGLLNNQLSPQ

[2] = Stability in rat plasma assessed as half life
[3] = Stability in rat plasma assessed as half life; type: ADME, cell-free
Lysyl oxidase homolog 3 = target: T2, Lysyl oxidase homolog 3 (Homo sapiens, UniProt P58215); assay: Inhibition of recombinant C-terminal His-tagged human LOXL3 (1 to 753 residues) expressed in CHO cells using putrescine as substrate preincubated with enzyme for 30 mins followed by substrate addition and measured every 2.5 mins for 30 mins by Amplex-Red oxidation assay
T2 sequence (P58215 whole entry): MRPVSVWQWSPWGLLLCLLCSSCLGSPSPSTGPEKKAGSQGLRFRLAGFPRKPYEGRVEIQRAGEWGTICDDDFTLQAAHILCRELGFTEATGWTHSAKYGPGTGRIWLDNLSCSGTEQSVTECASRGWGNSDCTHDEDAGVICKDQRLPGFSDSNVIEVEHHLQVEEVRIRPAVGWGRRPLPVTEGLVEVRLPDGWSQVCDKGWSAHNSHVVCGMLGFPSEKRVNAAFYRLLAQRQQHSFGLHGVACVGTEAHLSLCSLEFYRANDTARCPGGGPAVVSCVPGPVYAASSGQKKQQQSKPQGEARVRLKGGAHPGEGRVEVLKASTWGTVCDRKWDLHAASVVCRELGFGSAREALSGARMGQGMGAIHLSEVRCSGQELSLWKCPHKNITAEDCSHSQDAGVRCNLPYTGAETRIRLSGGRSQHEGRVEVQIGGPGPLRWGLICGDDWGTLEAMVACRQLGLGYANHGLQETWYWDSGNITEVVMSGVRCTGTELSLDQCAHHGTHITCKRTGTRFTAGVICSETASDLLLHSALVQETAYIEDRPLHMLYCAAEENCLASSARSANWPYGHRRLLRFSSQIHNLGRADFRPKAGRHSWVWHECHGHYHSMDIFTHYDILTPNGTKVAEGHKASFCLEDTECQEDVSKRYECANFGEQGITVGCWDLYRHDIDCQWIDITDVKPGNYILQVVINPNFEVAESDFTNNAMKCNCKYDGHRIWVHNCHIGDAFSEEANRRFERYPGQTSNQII
How it was run: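 Recombinant human LOXL3 or LOXL4 preincubated 30 min at 37 °C with compound in 1.2 M urea/50 mM borate pH 8.2, then Amplex Red (120 µM)/HRP (1.5 U/mL) with 2 mM putrescine; fluorescence read every 2.5 min for 30 min.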

Lysyl oxidase homolog 2 [4] = target: T1, Lysyl oxidase homolog 2; assay: Inhibition of LOXL2 in human IMR90 cells using putrescine as substrate preincubated with enzyme for 30 mins followed by substrate addition and measured every 2.5 mins for 30 mins by Amplex-Red oxidation assay; type: cell-based
How it was run: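 IMR90 fibroblasts grown in MEM/10% FBS to 80% confluence, then 48-72 h in phenol-red-free 0.1% FBS medium. Conditioned medium concentrated 40-fold (10 kDa). LOX and LOXL2 separated on a 50 kDa filter in 6 M urea/borate, then diluted back to 1.2 M urea. Preincubated 30 min at 37 °C with compound; Amplex Red/HRP/putrescine readout every 2.5 min over 30 min.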

Protein-lysine 6-oxidase = target: T3, Protein-lysine 6-oxidase (Mus musculus, UniProt P28301); assay: Inhibition of LOX in mouse lung fibroblast cells using putrescine as substrate preincubated with enzyme for 30 mins followed by substrate addition and measured every 2.5 mins for 30 mins by Amplex-Red oxidation assay
T3 sequence (P28301 whole entry): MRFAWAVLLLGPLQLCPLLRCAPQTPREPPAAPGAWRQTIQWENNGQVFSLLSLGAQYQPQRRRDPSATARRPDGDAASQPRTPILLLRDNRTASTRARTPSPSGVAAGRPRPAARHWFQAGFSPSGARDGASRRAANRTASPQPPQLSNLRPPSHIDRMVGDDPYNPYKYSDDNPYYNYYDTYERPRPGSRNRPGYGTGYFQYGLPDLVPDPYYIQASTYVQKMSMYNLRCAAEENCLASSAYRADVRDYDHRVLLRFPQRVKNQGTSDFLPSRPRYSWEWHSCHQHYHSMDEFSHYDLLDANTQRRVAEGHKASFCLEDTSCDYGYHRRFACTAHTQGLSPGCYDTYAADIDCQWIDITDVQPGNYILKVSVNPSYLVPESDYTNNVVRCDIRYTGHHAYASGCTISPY
How it was run: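 LOX from conditioned medium of fibroblasts cultured from homogenized mouse lung, concentrated and isolated as for the human fibroblast enzyme, in 1.2 M urea/50 mM borate pH 8.2. 30 min preincubation with compound at 37 °C, then Amplex Red/HRP plus putrescine; fluorescence read every 2.5 min for 30 min.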

Row | IC50 (Lysyl oxidase homolog 2 [1]) | half-life [2] | half-life [3] | IC50 (Lysyl oxidase homolog 3) | IC50 (Lysyl oxidase homolog 2 [4]) | IC50 (Protein-lysine 6-oxidase) | SMILES | inhibition (Mus musculus)
1 |  |  |  |  |  |  | CCOC(=O)c1ccc2c(c1)c(-c1cccc(S(=O)(=O)N(C)C)c1)c(C)n2C/C(F)=C/CN.Cl | Active
2 | 13 nM | > 2 h | > 2 h | 16 nM | 9 nM | 1750 nM | Cc1c(-c2cccc(S(=O)(=O)N(C)C)c2)c2cc(C(=O)O)ccc2n1C/C(F)=C/CN.Cl | 
